Results published in PMC10921549 (Journal of Agricultural and Food Chemistry, 2024).

How the values were obtained:
OR8H1 = molecular target: T1, OR8H1 (Homo sapiens, UniProt Q8NGG4); test: HEK-293 cell-based cAMP luminescence; conditions: for KFO library screening response of OR8H1 (2σ-threshold): each KFO 300 μmol/L, normalized to OR8H1 response to 30 μmol/L TDN; for agonist validation by concentration–response relation on OR8H1: human OR8H1
T1 sequence (Q8NGG4 1-311): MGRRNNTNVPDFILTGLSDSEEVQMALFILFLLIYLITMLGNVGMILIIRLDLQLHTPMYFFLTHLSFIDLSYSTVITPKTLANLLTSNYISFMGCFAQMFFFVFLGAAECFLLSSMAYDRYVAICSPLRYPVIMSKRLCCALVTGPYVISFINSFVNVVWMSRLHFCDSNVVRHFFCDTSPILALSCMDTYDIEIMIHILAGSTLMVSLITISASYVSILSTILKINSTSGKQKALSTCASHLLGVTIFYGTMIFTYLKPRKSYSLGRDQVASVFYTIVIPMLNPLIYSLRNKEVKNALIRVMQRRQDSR
In short: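 In HEK-293 cells expressing recombinant human OR8H1 with GloSensor cAMP luciferase, each of 180 GC-pure food odorants is applied at 300 μmol/L (n = 1, triplicate). After basal subtraction, mock is subtracted and responses are normalized to the 30 μmol/L reference agonist signal; the hit threshold is 2σ. For concentration–response, EC50 comes from a nonlinear Hill fit (slope ≤2.9, weighted by 0.1/SD). Results are mean ± SD.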

OR2W1 = conditions: present study and ref 50; cited from earlier work
ptOR8H1 = test: HEK-293 cAMP luminescence assay, chimp ortholog ptOR8H1; format: cell-based, Pan troglodytes (chimpanzee); conditions: for response of chimp orthologue (concentration–response): ptOR8H1
In short: (§1)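 HEK-293 cells (37 °C, 5% CO2, 100% humidity; high-glucose DMEM, 10% FBS, 2 mM L-glutamine, penicillin/streptomycin) transiently express the OR ortholog with a GloSensor cAMP luciferase, and luminescence is read after odorant application. Basal signal is subtracted, data are normalized to a reference odorant–receptor maximum, and mock is subtracted. EC50 comes from a Hill fit weighted by 0.1/SD, with slope ≤2.9. Results are mean ± SD; surface expression is checked by flow cytometry.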

[1] = system: 386 human OR types and 380 of their most frequent variants; test: Screening of TDN against OR library of 766 cDNAs; format: cell-based; conditions: 100 μmol/L TDN, 766 OR cDNAs
[2] = cited from earlier work
ecOR8H1 = test: HEK-293 cAMP luminescence assay, horse ortholog ecOR8H1; format: cell-based, Equus caballus (horse)
In short: as §1

Structure (SMILES): C=C(C)[C@@H]1CC=C(C)C(=O)C1 [Compound 6, (5R)-2-methyl-5-prop-1-en-2-ylcyclohex-2-en-1-one]
- EC50 (OR8H1): 193 ± 9.52 µM
- KFO library screening response of OR8H1 (2σ-threshold) (OR8H1): false-negative responder
- agonist validation by concentration–response relation on OR8H1 (OR8H1): agonist of OR8H1

Structure (SMILES): CC(C)c1ccc(C=O)cc1 [Compound 7, 4-Propan-2-ylbenzaldehyde]
- activation of OR2W1 (OR2W1): did not activate
- response of chimp orthologue (concentration–response) (ptOR8H1): responded
- EC50 (OR8H1): 92 ± 11.7 µM

Structure (SMILES): COc1nccnc1C(C)C [Compound 3, 2-methoxy-3-propan-2-ylpyrazine]
- EC50 (OR8H1): 147 ± 8.64 µM

Structure (SMILES): Cc1ccc2c(c1)C=CCC2(C)C [TDN, 1,1,6-trimethyl-1,2-dihydronaphthalene]
- EC50 (ptOR8H1; chimp ptOR8H1 in HEK-293, n = 3): 37.8 ± 29.1 µM
- response of chimp orthologue (concentration–response) (ptOR8H1): responded
- efficacy lower than at the human receptor (ptOR8H1; ptOR8H1 versus human OR8H1): ~7 fold
- receptor activation above 3σ-threshold in OR library screening [1]: exclusively activated a single OR above a 3σ-threshold: OR8H1
- odor (detection) threshold in Riesling wine ([2]; Riesling wine): 2.3 µg/L
- odor threshold, originally reported [2]: 20 µg/L
- detection threshold ([2]; spiked model wine): 2 µg/L
- response of horse orthologue to TDN (ecOR8H1): nonresponding
- EC50 (OR8H1): 32 ± 6.09 µM

Structure (SMILES): C=C(C)c1ccc(C)cc1 [Compound 1, 1-methyl-4-(prop-1-en-2-yl)benzene]
- EC50 (OR8H1): 336 ± 74.9 µM

Structure (SMILES): C=CCc1ccc(OC)c(OC)c1 [Compound 2, 1,2-dimethoxy-4-prop-2-enylbenzene]
- activation of OR2W1 (OR2W1): did not activate
- EC50 (OR8H1): 114 ± 20.1 µM

Structure (SMILES): CC(=O)OCCc1ccccc1 [2-phenylethyl acetate]
- KFO library screening response of OR8H1 (2σ-threshold) (OR8H1): did not activate OR8H1

Structure (SMILES): CC1=CCC(C(C)(C)S)CC1 (stereo not drawn) [Compound 8, 2-(4-methylcyclohex-3-en-1-yl)propane-2-thiol]
- response of chimp orthologue (concentration–response) (ptOR8H1): responded
- EC50 (OR8H1): 206 ± 80.8 µM

Structure (SMILES): CC(=O)c1ccc2ccccc2c1 [2-acetylnaphthalene]
- agonist validation by concentration–response relation on OR8H1 (OR8H1): agonist for OR8H1

Structure (SMILES): CCCc1ccc(O)c(OC)c1 [Compound 5, 2-methoxy-4-propylphenol]
- odor threshold (OT in water/EtOH (60/40)) ([2]; water/EtOH (60/40)): 1.9 ^b[35] μg/kg
